≈ marks a conversion by molar mass, not a printed value.
test system: B16; assay: Cytotoxic activity against mouse melanoma cell culture(B-16); format: functional, cell-based
Outline: (§1)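 10^4 B16 or L-1210 (ATCC 219) cells were seeded per well in DMEM with 5% bovine serum and grown 48 h at 37 °C under 5% CO2. Agents from 10 mg/mL stocks in 95% ethanol or DMSO were added as 2× medium, then 48 h more. L-1210 cells were dispersed by pipetting; B16 were detached with 0.01% trypsin/0.1% EDTA for 5 min at 37 °C. Cells were counted by hemocytometer or Coulter counter, and the dose halving the count versus untreated controls was read from the count–concentration plot.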

SMILES	IC50
COC(=O)c1ccc(N)c(-c2ccc3c(n2)C(=O)C(=N)C=C3O)c1	0.4 mg/L (≈ 1.24 µM)
COC(=O)c1nc(C(=O)OC)c(N)c(-c2ccc(OC)c(OC)c2O)c1C	> 20 mg/L
NC1=CC(=O)c2ccc(-c3ccccn3)nc2C1=O	0.26 mg/L (≈ 1.03 µM)

test system: Pseudomonas aeruginosa; assay: Antimicrobial activity was determined against Pseudomonas aeruginosa ATCC 27853 cells; format: functional
Outline: (§2)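 MICs (µg/mL) were determined by agar dilution/streak against S. aureus ATCC 13709, E. coli ATCC 9637, S. gallinarum ATCC 9184, K. pneumoniae ATCC 10031, M. smegmatis ATCC 607, P. aeruginosa ATCC 27853 and C. albicans ATCC 10231.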

SMILES	MIC
COC1=C(N)C(=O)c2nc(-c3nc(C(=O)O)c(C)c(-c4ccc(OC)c(OC)c4O)c3N)ccc2C1=O [STREPTONIGRIN]	6.25 mg/L (≈ 12.3 µM)
NC1=CC(=O)c2ccc(-c3cccc(C(=O)O)n3)nc2C1=O	> 50 mg/L
COC(=O)c1nc(-c2ccc3c(n2)C(=O)C(=N)C(OC)=C3O)c(N)c(-c2ccc(OC)c(OC)c2O)c1C	> 100 mg/L
COC(=O)c1ccc(N)c(-c2ccc3c(n2)C(=O)C(=N)C=C3O)c1	> 50 mg/L
COC(=O)c1nc(C(=O)OC)c(N)c(-c2ccc(OC)c(OC)c2O)c1C	> 50 mg/L
NC1=CC(=O)c2ccc(-c3ccccn3)nc2C1=O	> 100 mg/L

test system: Escherichia coli; assay: Antimicrobial activity was determined against Escherichia coli ATCC 9637; format: functional; outline: as §2

SMILES	MIC
COC1=C(N)C(=O)c2nc(-c3nc(C(=O)O)c(C)c(-c4ccc(OC)c(OC)c4O)c3N)ccc2C1=O [STREPTONIGRIN]	6.25 mg/L (≈ 12.3 µM)
NC1=CC(=O)c2ccc(-c3cccc(C(=O)O)n3)nc2C1=O	> 50 mg/L
COC(=O)c1nc(-c2ccc3c(n2)C(=O)C(=N)C(OC)=C3O)c(N)c(-c2ccc(OC)c(OC)c2O)c1C	> 100 mg/L
COC(=O)c1ccc(N)c(-c2ccc3c(n2)C(=O)C(=N)C=C3O)c1	> 50 mg/L
COC(=O)c1nc(C(=O)OC)c(N)c(-c2ccc(OC)c(OC)c2O)c1C	> 50 mg/L
NC1=CC(=O)c2ccc(-c3ccccn3)nc2C1=O	> 100 mg/L

test system: CCRF-CEM; assay: Cytotoxic activity against human lymphoblastic leukemia cell culture (CCRF-CEM); format: functional, cell-based

SMILES	IC50
COC(=O)c1ccc(N)c(-c2ccc3c(n2)C(=O)C(=N)C=C3O)c1	0.4 mg/L (≈ 1.24 µM)
NC1=CC(=O)c2ccc(-c3ccccn3)nc2C1=O	0.09 mg/L (≈ 0.358 µM)

test system: L1210; assay: Cytotoxic activity against mouse lymphoblastic leukemia cell culture (L-1210); format: functional, cell-based; outline: as §1

SMILES	IC50
COC(=O)c1ccc(N)c(-c2ccc3c(n2)C(=O)C(=N)C=C3O)c1	0.6 mg/L (≈ 1.86 µM)
COC(=O)c1nc(C(=O)OC)c(N)c(-c2ccc(OC)c(OC)c2O)c1C	> 20 mg/L
NC1=CC(=O)c2ccc(-c3ccccn3)nc2C1=O	0.42 mg/L (≈ 1.67 µM)

test system: P388; assay: Cytotoxicity against P388 mouse leukemia cell culture (9PS(P388)); format: functional, cell-based
Outline: (§3)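 P388 (9PS, NCI-supplied line) and 9KB IC50s (µg/mL) followed NCI cell culture protocols. Samples were run in duplicate, and growth was compared with untreated controls. IC50 was extrapolated from a least-squares fit of the dose–response curve.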

SMILES	IC50
COC1=C(N)C(=O)c2nc(-c3nc(C(=O)O)c(C)c(-c4ccc(OC)c(OC)c4O)c3N)ccc2C1=O [STREPTONIGRIN]	0.045 mg/L (≈ 0.0889 µM)
NC1=CC(=O)c2ccc(-c3cccc(C(=O)O)n3)nc2C1=O	> 10 mg/L
COC(=O)c1nc(-c2ccc3c(n2)C(=O)C(=N)C(OC)=C3O)c(N)c(-c2ccc(OC)c(OC)c2O)c1C	0.26 mg/L (≈ 0.5 µM)

test system: L1210; assay: Cytotoxicity against mouse lymphoblastic leukemia cell culture (L-1210); format: functional, cell-based; outline: as §1

SMILES	IC50
COC1=C(N)C(=O)c2nc(-c3nc(C(=O)O)c(C)c(-c4ccc(OC)c(OC)c4O)c3N)ccc2C1=O [STREPTONIGRIN]	0.61 mg/L (≈ 1.2 µM)
NC1=CC(=O)c2ccc(-c3cccc(C(=O)O)n3)nc2C1=O	> 20 mg/L
COC(=O)c1nc(-c2ccc3c(n2)C(=O)C(=N)C(OC)=C3O)c(N)c(-c2ccc(OC)c(OC)c2O)c1C	3.1 mg/L (≈ 5.96 µM)
COC(=O)c1[nH]c(-c2ccc3c(n2)C(=O)C(=N)C=C3O)c2nc3ccccc3c-2c1C	2.2 mg/L (≈ 5.33 µM)

test system: P388; assay: Cytotoxic activity against P388 mouse leukemia cell culture (9PS(P388)); format: functional, cell-based; outline: as §3

SMILES	IC50
COC(=O)c1ccc(N)c(-c2ccc3c(n2)C(=O)C(=N)C=C3O)c1	0.2 mg/L (≈ 0.619 µM)
COC(=O)c1nc(C(=O)OC)c(N)c(-c2ccc(OC)c(OC)c2O)c1C	> 10 mg/L
NC1=CC(=O)c2ccc(-c3ccccn3)nc2C1=O	0.0023 mg/L (≈ 0.00915 µM)

test system: Staphylococcus aureus; assay: Antimicrobial activity was determined against Staphylococcus aureus ATCC 13709; format: functional; outline: as §2

SMILES	MIC
COC1=C(N)C(=O)c2nc(-c3nc(C(=O)O)c(C)c(-c4ccc(OC)c(OC)c4O)c3N)ccc2C1=O [STREPTONIGRIN]	< 0.1 mg/L
NC1=CC(=O)c2ccc(-c3cccc(C(=O)O)n3)nc2C1=O	> 50 mg/L
COC(=O)c1nc(-c2ccc3c(n2)C(=O)C(=N)C(OC)=C3O)c(N)c(-c2ccc(OC)c(OC)c2O)c1C	> 100 mg/L
COC(=O)c1ccc(N)c(-c2ccc3c(n2)C(=O)C(=N)C=C3O)c1	> 50 mg/L
COC(=O)c1nc(C(=O)OC)c(N)c(-c2ccc(OC)c(OC)c2O)c1C	> 50 mg/L
NC1=CC(=O)c2ccc(-c3ccccn3)nc2C1=O	3.12 mg/L (≈ 12.4 µM)

test system: CCRF-CEM; assay: Cytotoxicity against human lymphoblastic leukemia cell culture (CCRF-CEM); format: functional, cell-based

SMILES	IC50
COC1=C(N)C(=O)c2nc(-c3nc(C(=O)O)c(C)c(-c4ccc(OC)c(OC)c4O)c3N)ccc2C1=O [STREPTONIGRIN]	0.00017 mg/L (≈ 0.000336 µM)
NC1=CC(=O)c2ccc(-c3cccc(C(=O)O)n3)nc2C1=O	2.1 mg/L (≈ 7.11 µM)
COC(=O)c1nc(-c2ccc3c(n2)C(=O)C(=N)C(OC)=C3O)c(N)c(-c2ccc(OC)c(OC)c2O)c1C	0.017 mg/L (≈ 0.0327 µM)

test system: Epidermoid carcinoma cell line; assay: Cytotoxicity against human epidermoid carcinoma of the nasopharynx (9KB); format: functional, cell-based; outline: as §3

SMILES	IC50
COC1=C(N)C(=O)c2nc(-c3nc(C(=O)O)c(C)c(-c4ccc(OC)c(OC)c4O)c3N)ccc2C1=O [STREPTONIGRIN]	0.0025 mg/L (≈ 0.00494 µM)
NC1=CC(=O)c2ccc(-c3cccc(C(=O)O)n3)nc2C1=O	> 10 mg/L
COC(=O)c1nc(-c2ccc3c(n2)C(=O)C(=N)C(OC)=C3O)c(N)c(-c2ccc(OC)c(OC)c2O)c1C	0.53 mg/L (≈ 1.02 µM)

test system: Epidermoid carcinoma cell line; assay: Cytotoxic activity against human epidermoid carcinoma of the nasopharynx (9KB); format: functional, cell-based; outline: as §3

SMILES	IC50
COC(=O)c1ccc(N)c(-c2ccc3c(n2)C(=O)C(=N)C=C3O)c1	2.7 mg/L (≈ 8.35 µM)
COC(=O)c1nc(C(=O)OC)c(N)c(-c2ccc(OC)c(OC)c2O)c1C	> 10 mg/L
NC1=CC(=O)c2ccc(-c3ccccn3)nc2C1=O	0.1 mg/L (≈ 0.398 µM)

test system: Salmonella enterica subsp. enterica serovar Gallinarum; assay: Antimicrobial activity was determined against Salmonella gallinarum ATCC 9184; format: functional; outline: as §2

SMILES	MIC
COC1=C(N)C(=O)c2nc(-c3nc(C(=O)O)c(C)c(-c4ccc(OC)c(OC)c4O)c3N)ccc2C1=O [STREPTONIGRIN]	1.56 mg/L (≈ 3.08 µM)
NC1=CC(=O)c2ccc(-c3cccc(C(=O)O)n3)nc2C1=O	> 50 mg/L
COC(=O)c1nc(-c2ccc3c(n2)C(=O)C(=N)C(OC)=C3O)c(N)c(-c2ccc(OC)c(OC)c2O)c1C	> 100 mg/L
COC(=O)c1ccc(N)c(-c2ccc3c(n2)C(=O)C(=N)C=C3O)c1	> 50 mg/L
COC(=O)c1nc(C(=O)OC)c(N)c(-c2ccc(OC)c(OC)c2O)c1C	> 50 mg/L
NC1=CC(=O)c2ccc(-c3ccccn3)nc2C1=O	100 mg/L (≈ 398 µM)

test system: Mycolicibacterium smegmatis; assay: Antimicrobial activity was determined against Mycobacterium smegmatis ATCC 607; format: functional; outline: as §2

SMILES	MIC
COC1=C(N)C(=O)c2nc(-c3nc(C(=O)O)c(C)c(-c4ccc(OC)c(OC)c4O)c3N)ccc2C1=O [STREPTONIGRIN]	1.56 mg/L (≈ 3.08 µM)
NC1=CC(=O)c2ccc(-c3cccc(C(=O)O)n3)nc2C1=O	> 50 mg/L
COC(=O)c1nc(-c2ccc3c(n2)C(=O)C(=N)C(OC)=C3O)c(N)c(-c2ccc(OC)c(OC)c2O)c1C	> 100 mg/L
COC(=O)c1ccc(N)c(-c2ccc3c(n2)C(=O)C(=N)C=C3O)c1	> 50 mg/L
COC(=O)c1nc(C(=O)OC)c(N)c(-c2ccc(OC)c(OC)c2O)c1C	> 50 mg/L
NC1=CC(=O)c2ccc(-c3ccccn3)nc2C1=O	0.78 mg/L (≈ 3.1 µM)

test system: B16; assay: Cytotoxicity against mouse melanoma cell culture(B-16); format: functional, cell-based; outline: as §1

SMILES	IC50
COC1=C(N)C(=O)c2nc(-c3nc(C(=O)O)c(C)c(-c4ccc(OC)c(OC)c4O)c3N)ccc2C1=O [STREPTONIGRIN]	0.48 mg/L (≈ 0.948 µM)
NC1=CC(=O)c2ccc(-c3cccc(C(=O)O)n3)nc2C1=O	> 20 mg/L
COC(=O)c1nc(-c2ccc3c(n2)C(=O)C(=N)C(OC)=C3O)c(N)c(-c2ccc(OC)c(OC)c2O)c1C	1.5 mg/L (≈ 2.88 µM)
COC(=O)c1[nH]c(-c2ccc3c(n2)C(=O)C(=N)C=C3O)c2nc3ccccc3c-2c1C	3.1 mg/L (≈ 7.52 µM)

test system: Candida albicans; assay: Antimicrobial activity was determined against Candida albicans ATCC 10231; format: functional; outline: as §2

SMILES	MIC
COC1=C(N)C(=O)c2nc(-c3nc(C(=O)O)c(C)c(-c4ccc(OC)c(OC)c4O)c3N)ccc2C1=O [STREPTONIGRIN]	12.5 mg/L (≈ 24.7 µM)
NC1=CC(=O)c2ccc(-c3cccc(C(=O)O)n3)nc2C1=O	> 50 mg/L
COC(=O)c1nc(-c2ccc3c(n2)C(=O)C(=N)C(OC)=C3O)c(N)c(-c2ccc(OC)c(OC)c2O)c1C	> 100 mg/L
COC(=O)c1ccc(N)c(-c2ccc3c(n2)C(=O)C(=N)C=C3O)c1	> 50 mg/L
COC(=O)c1nc(C(=O)OC)c(N)c(-c2ccc(OC)c(OC)c2O)c1C	> 50 mg/L
NC1=CC(=O)c2ccc(-c3ccccn3)nc2C1=O	50 mg/L (≈ 199 µM)

test system: Klebsiella pneumoniae; assay: Antimicrobial activity was determined against Klebsiella pneumoniae ATCC 10031; format: functional; outline: as §2

SMILES	MIC
COC1=C(N)C(=O)c2nc(-c3nc(C(=O)O)c(C)c(-c4ccc(OC)c(OC)c4O)c3N)ccc2C1=O [STREPTONIGRIN]	0.1 mg/L (≈ 0.197 µM)
NC1=CC(=O)c2ccc(-c3cccc(C(=O)O)n3)nc2C1=O	> 50 mg/L
COC(=O)c1nc(-c2ccc3c(n2)C(=O)C(=N)C(OC)=C3O)c(N)c(-c2ccc(OC)c(OC)c2O)c1C	> 100 mg/L
COC(=O)c1ccc(N)c(-c2ccc3c(n2)C(=O)C(=N)C=C3O)c1	> 50 mg/L
COC(=O)c1nc(C(=O)OC)c(N)c(-c2ccc(OC)c(OC)c2O)c1C	> 50 mg/L
NC1=CC(=O)c2ccc(-c3ccccn3)nc2C1=O	100 mg/L (≈ 398 µM)
